ChEMBL document CHEMBL1139526, “Synthesis, antiviral activity, and mechanism of drug resistance of D- and L-2',3'-didehydro-2',3'-dideoxy-2'-fluorocarbocyclic nucleosides” (J Med Chem, 2005)

Experiments:
[1] = test system: PBMC; assay: (§1) In vitro effective concentration against […] wild type HIV-1 in human peripheral blood mononuclear cells; assay type: functional, cell-based
Method in brief: (§2)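 Molecular clones were used: wild-type HIV-1 xxBru and lamivudine-resistant HIV-1 M184Vpitt. Human PBM cells were infected in bulk for 1 h, then cultured in 10-fold serial compound dilutions with IL-2 for 5 days at 37 °C. Pelleted supernatant virus was assayed for RT activity, 2 h at 37 °C with [³H]TTP. EC50/EC90 came from median-effect analysis. Fold increase is M184V EC50 over xxBRU EC50.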

[2] = test system: PBMC; assay: as §1; assay type: functional; method in brief: as §2
[3] = test system: PBMC; assay: Effective concentration to inhibit HIV-1 activity in human peripheral blood mononuclear cells; assay type: functional, cell-based
Method in brief: (§3)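 HIV-1 LAI was the reference virus. Human PBM cells were infected in bulk for 1 h at 100 TCID50/1 × 10⁷ cells (flask) or 200 TCID50/6 × 10⁵ cells/well. Cells went into 10-fold serial compound dilutions in RPMI-1640 with 16% FBS, DEAE-dextran and IL-2, 5 days at 37 °C. Read-out was supernatant RT activity ([³H]TTP, poly(rA)·oligo(dT)). EC50 was taken by the median effect method.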

[4] = test system: CCRF-CEM; assay: Inhibitory concentration against CEM cell line; assay type: functional, cell-based; settings: Homo sapiens
Method in brief: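 CEM T-lymphoblastoid cells in log phase, 2.5 × 10³ cells/well, were exposed to 10-fold serial dilutions for 4 days at 37 °C and 5% CO₂. MTT was added overnight, then solubilized, with absorbance read at 570 nm. IC50 was taken from median-effect analysis.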

[5] = test system: PBMC; assay: Inhibitory concentration was determined against PHA stimulated human peripheral blood mononuclear cells; assay type: functional, cell-based
Method in brief: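 Uninfected PHA-stimulated PBM cells from healthy HIV/HBV-seronegative donors were isolated by Ficoll-Hypaque and seeded at 5 × 10⁴ cells/well. Cells were incubated 5 days at 37 °C with 10-fold serial dilutions. Read-out was MTT reduction at 570 nm after overnight dye and solubilization. IC50 was taken by median-effect analysis.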

[6] = test system: Vero; assay: Inhibitory concentration against uninfected Vero cells; assay type: functional, cell-based; settings: Chlorocebus sabaeus
Method in brief: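 Uninfected Vero cells in log phase, 5 × 10³ cells/well, were exposed to 10-fold serial drug dilutions for 3 days at 37 °C. Viability was read by MTT overnight, solubilized, at 570 nm. IC50 came from the median effect method.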

[7] = test system: PBMC; assay: Fold increase in ratio of EC50 against HIV-1 M184V to that of EC50 against HIV-1wild type; assay type: functional, Homo sapiens
Method in brief: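 PHA-stimulated human PBM cells infected in bulk for 1 h with the molecular clones HIV-1 xxBru (wild type) or M184Vpitt, then added to 10-fold serial drug dilutions. Cultured 5 days at 37 °C. Supernatant virus was pelleted and its RT activity measured by [3H]TTP incorporation on poly(rA)·oligo(dT). EC50 by the median effect method; fold increase = EC50 M184V / EC50 xxBru.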

[8] = test system: PBMC
[9] = test system: PBMC; assay: In vitro effective concentration against Lamivudine resistant HIV-1 mutant M184V in human peripheral blood mononuclear cells; assay type: functional
[10] = test system: PBMC; assay: In vitro effective concentration against HIV-1 in human peripheral blood mononuclear cells; assay type: functional, cell-based; method in brief: as §3
[11] = test system: PBMC; assay: In vitro effective concentration against HBV in human peripheral blood mononuclear cells; assay type: functional, cell-based
[12] = test system: MT4; assay: In vitro effective concentration against HIV-1 in MT-4 cells; assay type: functional, cell-based; settings: Homo sapiens

Nc1ccn([C@@H]2CS[C@H](CO)O2)c(=O)n1 [LAMIVUDINE]
EC50 [1]: 0.027 µM
EC90 [2]: 0.25 µM

Cc1cn([C@@H]2C[C@H](CO)C=C2F)c(=O)[nH]c1=O
EC50 [3]: > 100 µM
IC50 [4]: > 100 µM
IC50 [5]: > 100 µM
IC50 [6]: > 100 µM

Nc1ncnc2c1ncn2[C@H]1C[C@@H](CO)C=C1F
EC50 [3]: 0.77 µM
IC50 [4]: > 100 µM
IC50 [5]: > 100 µM
EC50 [1]: 0.77 µM
IC50 [6]: > 100 µM
Fold increase [7]: 98
EC50 [8]: 75.3 µM
EC90 [2]: 8.34 µM
EC90 [9]: > 100 µM

OC[C@H]1C=C(F)[C@@H](n2cnc3c(O)ncnc32)C1
EC50 [3]: > 100 µM
IC50 [4]: 91.3 µM
IC50 [5]: > 100 µM
IC50 [6]: > 100 µM

Nc1ccn([C@H]2C=C(F)[C@@H](CO)S2)c(=O)n1
EC50 [10]: 0.12 µM

Nc1ccn([C@@H]2C[C@H](CO)C=C2F)c(=O)n1
EC50 [3]: > 100 µM
IC50 [4]: > 100 µM
IC50 [5]: > 100 µM
IC50 [6]: > 100 µM

Nc1ncnc2c1ncn2[C@H]1C=C(F)C(CO)O1 (single isomer, unassigned)
EC50 [10]: 4.4 µM

Nc1nc(O)c2ncn([C@H]3C[C@@H](CO)C=C3F)c2n1
EC50 [3]: > 100 µM
IC50 [4]: > 100 µM
IC50 [5]: > 100 µM
IC50 [6]: > 100 µM

Nc1nc(=O)n([C@@H]2O[C@H](CO)C=C2F)cc1F
EC50 [11]: 0.22 µM
EC50 [10]: 0.17 µM

Nc1nc(O)c2ncn([C@@H]3C[C@H](CO)C=C3F)c2n1
EC50 [3]: 37.8 µM
IC50 [4]: > 100 µM
IC50 [5]: > 100 µM
EC50 [10]: 37.8 µM
IC50 [6]: > 100 µM

Nc1ncnc2c1ncn2[C@@H]1C[C@H](CO)C=C1F
EC50 [3]: 72.8 µM
IC50 [4]: > 100 µM
IC50 [5]: > 100 µM
EC50 [10]: 72.8 µM
IC50 [6]: > 100 µM

Nc1nc(=O)n([C@H]2C=C(F)[C@@H](CO)S2)cc1F
EC50 [10]: 0.15 µM

Nc1ccn([C@@H]2S[C@H](CO)C=C2F)c(=O)n1
EC50 [10]: 1.3 µM

Cc1cn([C@H]2C[C@H](N=[N+]=[N-])[C@@H](CO)O2)c(=O)[nH]c1=O [ZIDOVUDINE]
EC50 [3]: 0.0018 µM
IC50 [5]: > 100 µM

OC[C@@H]1C=C(F)[C@H](n2cnc3c(O)ncnc32)C1
EC50 [3]: > 100 µM
IC50 [4]: > 100 µM
IC50 [5]: > 100 µM
IC50 [6]: > 100 µM

Nc1ccn([C@H]2C[C@@H](CO)C=C2F)c(=O)n1
EC50 [3]: 37.7 µM
IC50 [4]: > 100 µM
IC50 [5]: > 100 µM
IC50 [6]: > 100 µM

O=c1ccn([C@H]2C[C@@H](CO)C=C2F)c(=O)[nH]1
EC50 [3]: > 100 µM
IC50 [4]: > 100 µM
IC50 [5]: > 100 µM
IC50 [6]: > 100 µM

Nc1nc2c(ncn2[C@H]2C=C[C@@H](CO)C2)c(=O)[nH]1 [CARBOVIR]
EC50 [10]: 0.55 µM
IC50 [12]: 4.6 µM

Cc1cn([C@H]2C[C@@H](CO)C=C2F)c(=O)[nH]c1=O
EC50 [3]: > 100 µM
IC50 [4]: > 100 µM
IC50 [5]: > 100 µM
IC50 [6]: > 100 µM

Nc1nc(=O)n([C@H]2C=C(F)C(CO)O2)cc1F (single isomer, unassigned)
EC50 [10]: 0.82 µM

Nc1ccn([C@@H]2O[C@H](CO)C=C2F)c(=O)n1
EC50 [11]: 0.8 µM
EC50 [10]: 0.51 µM

Nc1ncnc2c1ncn2[C@@H]1O[C@H](CO)C=C1F
EC50 [11]: 1.7 µM
EC50 [10]: 1.5 µM

O=c1ccn([C@@H]2C[C@H](CO)C=C2F)c(=O)[nH]1
EC50 [3]: > 100 µM
IC50 [4]: > 100 µM
IC50 [5]: > 100 µM
IC50 [6]: > 100 µM
